From ChEMBL document CHEMBL4038334, “Coumarin versus Chromone Monoamine Oxidase B Inhibitors: Quo Vadis?” (J Med Chem, 2017)

Legend:
[1] = target: T1, Amine oxidase [flavin-containing] B (Homo sapiens, UniProt P27338); assay: biochemical; type: cell-based
T1 sequence (P27338 whole entry): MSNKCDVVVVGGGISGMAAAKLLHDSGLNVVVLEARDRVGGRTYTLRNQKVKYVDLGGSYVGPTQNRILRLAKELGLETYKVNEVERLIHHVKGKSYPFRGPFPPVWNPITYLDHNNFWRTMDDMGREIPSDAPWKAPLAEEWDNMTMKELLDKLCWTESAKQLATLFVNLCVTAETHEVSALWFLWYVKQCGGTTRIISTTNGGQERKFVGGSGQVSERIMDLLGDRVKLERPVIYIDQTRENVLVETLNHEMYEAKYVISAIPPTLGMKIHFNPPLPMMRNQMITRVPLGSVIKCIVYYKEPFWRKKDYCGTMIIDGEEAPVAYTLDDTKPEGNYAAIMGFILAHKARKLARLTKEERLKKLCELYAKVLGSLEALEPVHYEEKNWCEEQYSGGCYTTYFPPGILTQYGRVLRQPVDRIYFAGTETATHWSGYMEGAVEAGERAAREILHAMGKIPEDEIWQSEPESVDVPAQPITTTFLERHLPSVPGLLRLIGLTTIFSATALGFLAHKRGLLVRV

[2] = target: T2, Amine oxidase [flavin-containing] A (Homo sapiens, UniProt P21397); assay: Inhibition of human recombinant microsomal MAOA expressed in baculovirus infected BTI-TN-5B1- 4 cells using p-tyramine as substrate assessed as decrease in H2O2 production at 100 uM after 15 mins by amplex red-based fluorescence assay; details: 0.25 h
T2 sequence (P21397 whole entry): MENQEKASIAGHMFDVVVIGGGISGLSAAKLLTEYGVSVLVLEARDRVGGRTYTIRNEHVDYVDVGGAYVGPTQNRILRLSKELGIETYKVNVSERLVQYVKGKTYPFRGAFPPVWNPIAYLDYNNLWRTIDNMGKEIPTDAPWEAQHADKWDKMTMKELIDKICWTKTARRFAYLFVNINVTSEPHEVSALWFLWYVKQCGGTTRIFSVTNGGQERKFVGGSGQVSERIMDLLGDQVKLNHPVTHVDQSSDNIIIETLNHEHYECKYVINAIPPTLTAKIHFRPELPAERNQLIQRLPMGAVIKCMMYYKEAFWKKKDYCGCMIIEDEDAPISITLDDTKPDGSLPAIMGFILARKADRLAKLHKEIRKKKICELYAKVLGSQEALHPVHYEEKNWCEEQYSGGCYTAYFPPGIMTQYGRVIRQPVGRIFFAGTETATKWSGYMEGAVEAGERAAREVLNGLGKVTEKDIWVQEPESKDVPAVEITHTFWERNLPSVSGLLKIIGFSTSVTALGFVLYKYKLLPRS

Homo sapiens = species on record: Homo sapiens; assay: Selectivity index, ratio of IC50 for human recombinant microsomal MAOA to IC50 for human recombinant microsomal MAOB
[3] = target: T1, Amine oxidase [flavin-containing] B; assay: Noncompetitive inhibition of human recombinant microsomal MAOB expressed in baculovirus infected BTI-TN-5B1- 4 cells using p-tyramine as substrate assessed as decrease in H2O2 production by Lineweaver-Burk plot analysis
In short: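 Substrate-dependent kinetic experiments on hMAO-B. Inhibition mode was read from Lineweaver-Burk plots, and Ki was calculated from the corresponding Dixon plots.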

[4] = target: T1, Amine oxidase [flavin-containing] B; assay: Binding affinity to human recombinant microsomal MAOB expressed in baculovirus infected BTI-TN-5B1- 4 cells assessed as decrease in H2O2 production at 12.5 nM after 15 mins by amplex red-based fluorescence assay; details: 0.25 h, 0.0125 µM
[5] = target: T1, Amine oxidase [flavin-containing] B; assay: Reversible inhibition of human recombinant microsomal MAOB expressed in baculovirus infected BTI-TN-5B1- 4 cells assessed as decrease in H2O2 production at 12.5 nM after 60 mins by amplex red-based fluorescence assay; details: 1 h, 0.0125 µM
[6] = target: T1, Amine oxidase [flavin-containing] B; assay: Reversible inhibition of human recombinant microsomal MAOB expressed in baculovirus infected BTI-TN-5B1- 4 cells assessed as decrease in H2O2 production at 40 nM after 15 mins by amplex red-based fluorescence assay; details: 0.25 h, 0.04 µM

COc1ccc2oc(=O)c(C(=O)Nc3cccc(Cl)c3)cc2c1
IC50 [1]: 9.03 nM
inhibition (INH) [2]: Not Active
Ratio IC50 (Homo sapiens): > 11100

COc1ccc2oc(=O)c(C(=O)Nc3ccc(O)cc3)cc2c1
inhibition (INH) [2]: Not Active

Cc1ccc2occ(C(=O)Nc3cccc(Cl)c3)c(=O)c2c1
IC50 [1]: 4.2 nM
inhibition (INH) [2]: Not Active
Ratio IC50 (Homo sapiens): > 23800
Ki [3]: 2.69 nM
Activity [4]: Active
inhibition (INH) [5]: Active

C[C@H](NCc1ccc(OCc2cccc(F)c2)cc1)C(N)=O [SAFINAMIDE]
inhibition (INH) [2]: Not Active
inhibition (INH) [6]: Active

COc1ccc2oc(=O)c(C(=O)Nc3ccc(C)cc3)cc2c1
IC50 [1]: 19.4 nM
inhibition (INH) [2]: Not Active
Ratio IC50 (Homo sapiens): > 5150

Cc1ccc2occ(C(=O)Nc3ccccc3)c(=O)c2c1
IC50 [1]: 21.4 nM
inhibition (INH) [2]: Not Active
Ratio IC50 (Homo sapiens): > 4680

Cc1ccc2oc(=O)c(C(=O)Nc3cccc(Cl)c3)cc2c1
IC50 [1]: 5.07 nM
inhibition (INH) [2]: Not Active
Ratio IC50 (Homo sapiens): > 19700
Ki [3]: 1.17 nM
Activity [4]: Active
inhibition (INH) [5]: Active

COc1ccc2occ(C(=O)Nc3ccc(O)cc3)c(=O)c2c1
IC50 [1]: 674 nM
inhibition (INH) [2]: Not Active
Ratio IC50 (Homo sapiens): > 148

COc1ccc2occ(C(=O)Nc3cccc(O)c3)c(=O)c2c1
IC50 [1]: 113 nM
inhibition (INH) [2]: Not Active
Ratio IC50 (Homo sapiens): > 881

COc1ccc2occ(C(=O)Nc3cccc(C)c3)c(=O)c2c1
IC50 [1]: 21.8 nM
inhibition (INH) [2]: Not Active
Ratio IC50 (Homo sapiens): > 4590

Cc1ccc2occ(C(=O)Nc3ccc(O)cc3)c(=O)c2c1
IC50 [1]: 513 nM
inhibition (INH) [2]: Not Active
Ratio IC50 (Homo sapiens): > 195

Cc1ccc2occ(C(=O)Nc3ccc(Cl)cc3)c(=O)c2c1
IC50 [1]: 45.4 nM
inhibition (INH) [2]: Not Active
Ratio IC50 (Homo sapiens): > 2200

Cc1cccc(NC(=O)c2cc3cc(C)ccc3oc2=O)c1
IC50 [1]: 7.52 nM
inhibition (INH) [2]: Not Active
Ratio IC50 (Homo sapiens): > 13300

Cc1ccc(NC(=O)c2cc3cc(C)ccc3oc2=O)cc1
IC50 [1]: 13.9 nM
inhibition (INH) [2]: Not Active
Ratio IC50 (Homo sapiens): > 7190

COc1ccc2oc(=O)c(C(=O)Nc3cccc(C)c3)cc2c1
IC50 [1]: 47.2 nM
inhibition (INH) [2]: Not Active
Ratio IC50 (Homo sapiens): > 2120

Cc1ccc(NC(=O)c2coc3ccc(C)cc3c2=O)cc1
IC50 [1]: 152 nM
inhibition (INH) [2]: Not Active
Ratio IC50 (Homo sapiens): > 660

COc1ccc2oc(=O)c(C(=O)Nc3ccccc3)cc2c1
IC50 [1]: 5.95 nM
inhibition (INH) [2]: Not Active
Ratio IC50 (Homo sapiens): > 16800

Cc1ccc2oc(=O)c(C(=O)Nc3cccc(O)c3)cc2c1
IC50 [1]: 45.4 nM
inhibition (INH) [2]: Not Active
Ratio IC50 (Homo sapiens): > 2200

COc1ccc2oc(=O)c(C(=O)Nc3ccc(Cl)cc3)cc2c1
IC50 [1]: 18.9 nM
inhibition (INH) [2]: Not Active
Ratio IC50 (Homo sapiens): > 5290

Cc1ccc2oc(=O)c(C(=O)Nc3ccc(Cl)cc3)cc2c1
IC50 [1]: 11.1 nM
inhibition (INH) [2]: Not Active
Ratio IC50 (Homo sapiens): > 9030

COc1ccc2oc(=O)c(C(=O)Nc3cccc(O)c3)cc2c1
IC50 [1]: 229 nM
inhibition (INH) [2]: Not Active
Ratio IC50 (Homo sapiens): > 447

COc1ccc2occ(C(=O)Nc3ccc(Cl)cc3)c(=O)c2c1
IC50 [1]: 10.3 nM
inhibition (INH) [2]: Not Active
Ratio IC50 (Homo sapiens): > 9700

COc1ccc2occ(C(=O)Nc3ccc(C)cc3)c(=O)c2c1
IC50 [1]: 211 nM
inhibition (INH) [2]: Not Active
Ratio IC50 (Homo sapiens): > 474

COc1ccc2occ(C(=O)Nc3cccc(Cl)c3)c(=O)c2c1
IC50 [1]: 3.94 nM
inhibition (INH) [2]: Not Active
Ratio IC50 (Homo sapiens): > 25400

Cc1ccc2oc(=O)c(C(=O)Nc3ccccc3)cc2c1
IC50 [1]: 15.3 nM
inhibition (INH) [2]: Not Active
Ratio IC50 (Homo sapiens): > 6530

Cc1cccc(NC(=O)c2coc3ccc(C)cc3c2=O)c1
IC50 [1]: 17.1 nM
inhibition (INH) [2]: Not Active
Ratio IC50 (Homo sapiens): > 5850

Cc1ccc2occ(C(=O)Nc3cccc(O)c3)c(=O)c2c1
IC50 [1]: 78.2 nM
inhibition (INH) [2]: Not Active
Ratio IC50 (Homo sapiens): > 1280

COc1ccc2occ(C(=O)Nc3ccccc3)c(=O)c2c1
IC50 [1]: 41.8 nM
inhibition (INH) [2]: Not Active
Ratio IC50 (Homo sapiens): > 2390

Cc1ccc2oc(=O)c(C(=O)Nc3ccc(O)cc3)cc2c1
IC50 [1]: 622 nM
inhibition (INH) [2]: Not Active
Ratio IC50 (Homo sapiens): > 161
